Screening results from PubChem.
Compounds with a hit are over-represented: about 2.9% of the library has one in this group of screens.
SIRT5 inh – SIRT5 desuccinylase inhibitors, primary screen, biochemical, fluorescence imaging, single point, set 5; 330,000 compounds, 1.1% hits; AID 652115, 2013; NAD-dependent protein deacylase sirtuin-5, mitochondrial (Homo sapiens), Q9NXA8; Purified SirT5, succinyl-peptide AMC, trypsin-coupled fluorescence; inhibition, % at 15 µM; in the data active = inhibition above about 15%
Target sequence (Q9NXA8 whole entry, looked up): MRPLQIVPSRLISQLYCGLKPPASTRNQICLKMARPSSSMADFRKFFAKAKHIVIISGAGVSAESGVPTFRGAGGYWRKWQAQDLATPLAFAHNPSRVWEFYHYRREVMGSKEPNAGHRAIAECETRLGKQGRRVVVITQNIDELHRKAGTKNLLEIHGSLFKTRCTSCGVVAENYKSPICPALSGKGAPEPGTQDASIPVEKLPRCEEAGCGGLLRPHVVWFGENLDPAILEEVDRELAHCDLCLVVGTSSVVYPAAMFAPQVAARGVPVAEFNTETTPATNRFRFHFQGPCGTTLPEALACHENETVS
Statin myotox sup – suppressors of statin myotoxicity in C2C12 myotubes, primary screen, cell-based, single point, plate reader | C2C12 myotubes + simvastatin, ATP luminescence, 48 h; scaled: DMSO 0, geranylgeraniol control 100 | rescue of ATP level, % at 7.49 µM | 330,000 compounds, 0.78% hits | AID 602340, 2012;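 active = mean ATP rescue above about 67%, or every replicate alone reaching that limit, limit read from the data, passing the limit was not always enough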;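 also: myotubes were challenged with 10 µM simvastatin during compound exposure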
PGC1a acetyl inh – inhibitors of PGC1a acetylation signal, primary screen, cell-based, U2OS, AlphaScreen, inhibitor mode; AlphaScreen anti-acetyl-lysine; with virally co-expressed GCN5 acetyltransferase; AID 651687, 2012; inhibition, % at 15.6 µM; 350,000 compounds, 0.17% hits;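 active = every replicate shows inhibition of at least 40%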;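 also: 0% = neutral control wells and 100% = positive control wells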
S100A4 MyoIIA – inhibitors of S100A4-myosin IIA peptide binding, primary screen, biochemical, fluorescence polarization, TAMRA-MyoIIA peptide; Protein S100-A4 (Homo sapiens), P26447; inhibition, % at 10.7 µM; 360,000 compounds, 0.14% hits;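 active = mean inhibition of at least 70% across replicates, with every replicate also reaching that level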
Target sequence (P26447 whole entry, looked up): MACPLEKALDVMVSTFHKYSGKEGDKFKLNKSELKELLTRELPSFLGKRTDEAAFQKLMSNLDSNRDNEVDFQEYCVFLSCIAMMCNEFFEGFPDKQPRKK
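Test system: S100A4 monomer protein; Medium: HEPES pH 7.2 with CaCl2, KCl, NaCl, DTT, Triton; Probe or stimulus: TAMRA-labelled myosin IIA heavy-chain peptide probe, 5 nM; Doses: one dose per compound; Times: polarization read 5 min after assay mix addition, stable 5–60 min; Benchmarks: neutral control DMSO, positive control TFP.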
DENV2 CPE rescue – inhibitors of DENV2 cytopathic effect, primary screen, cell-based, plate reader, single concentration; DENV2-infected cells, cytopathic effect rescue; 350,000 compounds, 1.7% hits; AID 651640, 2012; CPE inhibition, % at 9.99 µM; in the data active = CPE inhibition above about 20%, passing the limit was not always enough; tested in BHK-21 cells;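 also: 0% = median of neutral control wells and 100% = median of positive control wells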
The depositor's hits bear a star.

For O=C1COc2ccc(C(=O)COC(=O)CCSc3ccc(Cl)cc3)cc2N1 the results were SIRT5 inh 16*, PGC1a acetyl inh 2, S100A4 MyoIIA -1 and DENV2 CPE rescue -4.
Screening CCCCSc1nc2c(cnn2-c2ccc(C)c(C)c2)c(=O)[nH]1 returned SIRT5 inh 2, Statin myotox sup -18, PGC1a acetyl inh 4, S100A4 MyoIIA 2 and DENV2 CPE rescue 50*.
Screening CC(=O)N1[C@H](C(=O)NC2CCC2)[C@@H](CO)[C@@H]2Cn3c(ccc(-c4ccc(F)cc4)c3=O)[C@@H]21 returned SIRT5 inh -11, Statin myotox sup -9, S100A4 MyoIIA 7 and DENV2 CPE rescue -10.
For COc1ccc2c3c([nH]c2c1)[C@H](CO)N(C(=O)C1CC1)CC31CN(C(=O)NC(C)C)C1 the results were SIRT5 inh 2, S100A4 MyoIIA -1 and DENV2 CPE rescue 30*.
Screening COc1cccc(S(=O)(=O)N[C@H]2CC[C@H](CCn3cc(-c4ccccc4)nn3)O[C@H]2CO)c1 returned SIRT5 inh -1, Statin myotox sup 4, PGC1a acetyl inh -5, S100A4 MyoIIA -3 and DENV2 CPE rescue -2.
Screening Cc1cc(C)nc(N/N=C/c2ccccc2)n1 returned SIRT5 inh 2, PGC1a acetyl inh 8 and S100A4 MyoIIA 6.
CN(C)CC(=O)N[C@H]1CC[C@H](CCNC(=O)C2CCCC2)O[C@H]1CO was read as SIRT5 inh 5, Statin myotox sup 3, PGC1a acetyl inh 9, S100A4 MyoIIA -5 and DENV2 CPE rescue 27*.
Screening CC(C)Oc1ccc(S(=O)(=O)N2CCOCC2)cc1NC(=O)c1cc([N+](=O)[O-])ccc1N1CCOCC1 returned SIRT5 inh 2, Statin myotox sup 9, PGC1a acetyl inh 17, S100A4 MyoIIA -9 and DENV2 CPE rescue 72*.
`C[C@H]1CN([C@@H](C)CO)S(=O)(=O)c2ccc(C#Cc3ccc(F)cc3)cc2O[C@H]1CN(C)S(=O)(=O)c1ccc(F)cc1` gave SIRT5 inh 29*, Statin myotox sup 33, PGC1a acetyl inh -4, S100A4 MyoIIA -31 and DENV2 CPE rescue 2.
Cc1noc(C)c1S(=O)(=O)N(C)C[C@@H]1Oc2ccc(NC(=O)C3CC3)cc2CC(=O)N([C@H](C)CO)C[C@@H]1C was read as SIRT5 inh 1, Statin myotox sup -7, PGC1a acetyl inh 7, S100A4 MyoIIA 28 and DENV2 CPE rescue inconclusive.
`O=C(Nc1ccccc1)N1CCCCN2[C@H](C1)[C@H](c1ccc(Br)cc1)[C@@H]2CO` gave SIRT5 inh 2, Statin myotox sup 95*, PGC1a acetyl inh -8, S100A4 MyoIIA 5 and DENV2 CPE rescue 8.
For CCc1c(C)nc(N2CCN(c3ccccc3)CC2)[nH]c1=O the results were SIRT5 inh 1, Statin myotox sup 24, PGC1a acetyl inh -4, S100A4 MyoIIA -2 and DENV2 CPE rescue 0.
For Cc1nnc(NC(=O)CCn2c(=O)oc3ccc(Cl)cc32)s1 the results were SIRT5 inh -2, Statin myotox sup -3, PGC1a acetyl inh 2, S100A4 MyoIIA -5 and DENV2 CPE rescue 23*.
Screening C/C=C(\C)C(=O)N1CC2(CC(c3cccc(NC(=O)COc4ccc(Cl)cc4)c3)=NO2)C[C@@H]1C(N)=O (stereo partly specified) returned SIRT5 inh -4, Statin myotox sup 2, PGC1a acetyl inh -12, S100A4 MyoIIA 3 and DENV2 CPE rescue -5.
`O=C(/C=C/c1ccccc1)c1cc(Br)ccc(=O)c1O` gave Statin myotox sup -9.
For CCOc1ccc(C(=O)NN2CCOCC2)cc1 the results were SIRT5 inh -4, Statin myotox sup -1, PGC1a acetyl inh 5, S100A4 MyoIIA -4 and DENV2 CPE rescue 154*.
Screening CC(CCc1ccc(O)cc1)NCCC(c1ccccc1)c1ccccc1 (stereo unspecified) returned Statin myotox sup -16, PGC1a acetyl inh -14, S100A4 MyoIIA -3 and DENV2 CPE rescue 0.
